Assay results as given in ChEMBL document CHEMBL1129932, “Novel naphthalene derivatives as inhibitors of human immunoglobulin E antibody production” (J Med Chem, 1997).

Columns and labels:
[1] = In vitro inhibition of IgE antibody production in human PBMC cultured with alpha-CD40, IL-4 and IL-10 at 3 uM concentration; assay type: functional
Summary of the method: (§1)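 Human PBMC from healthy donors (final 2×10^6 cells/mL) were cultured in triplicate in RPMI 1640 with 10% FCS, 2 mM glutamine and penicillin/streptomycin. On day 0 they received IL-4 0.1 μg/mL, IL-10 0.2 μg/mL and α-CD40 2 μg/mL, with or without compound. After 14 days, IgE in the medium was measured by ELISA. Suppression (%) = (without − with compound)/without × 100, and IC50 was given for active compounds.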

[2] = In vitro inhibition of IgG antibody production in human PBMC cultured with alpha-CD40, IL-4 and IL-10 at 3 uM concentration […]; assay type: functional
[3] = Tested for human PBMC cell viability, cultured with alpha-CD40, IL-4 and IL-10 at 3 uM (a negative number means enhancement of cell viability); assay type: functional
Summary of the method: (§2)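 Viability was read in the same 14-day PBMC cultures (2×10^6 cells/mL, triplicate) with IL-4 0.1 μg/mL, IL-10 0.2 μg/mL and α-CD40 2 μg/mL. After the medium was removed, alamar blue was added for 2 h and fluorescence was read (excitation 530 nm, emission 590 nm). Suppression (%) = (without − with compound)/without × 100.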

[4] = In vitro inhibition of IgG antibody production in human PBMC cultured with alpha-CD40, IL-4 and IL-10 at 3 uM concentration; assay type: functional
Summary of the method: (§3)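 Human PBMC from healthy donors (final 2×10^6 cells/mL, triplicate) were cultured in RPMI 1640 with 10% FCS, glutamine and antibiotics. IL-4 (0.1 μg/mL), IL-10 (0.2 μg/mL) and α-CD40 (2 μg/mL) were added on day 0, with or without compound. After 14 days, IgG in the medium was measured by ELISA. Suppression (%) = (level without − level with compound)/level without × 100.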

[5] = In vitro inhibition of IgE antibody production in human PBMC cultured with alpha-CD40, IL-4 and IL-10 at 3 uM concentration […]; assay type: functional
[6] = system: RBL-1; assay: Compound was tested for inhibition of LTB4 production by rat basophilic leukemia cells(RBL-1) stimulated with A-23187; assay type: functional, cell-based
Summary of the method: (§4)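 RBL-1 cells were maintained in DMEM with 10% FCS. Cells were preincubated with or without compound for 10 min at 37 °C, then stimulated with A23187 at a final 2 μM for 5 min. The reaction was stopped, and LTB4 in the centrifuged supernatant was measured by ELISA kit.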

[7] = Inhibitory activity against IgG antibody production in PBMC; assay type: functional; details: Homo sapiens; summary of the method: as §3
[8] = Compound was tested for inhibition of IgE production on human PBMC culture after treating with IL-4, alpha-CD40, IL-10; assay type: functional; summary of the method: as §1
[9] = species: Homo sapiens; assay: Compound was tested for inhibition of PGE-2 production by human lung fibroblast WI-38 stimulated with interleukin-1-alpha (IL-1alpha) and [Ca2+] ionophore A-23187; assay type: functional
Summary of the method: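 WI-38 human lung fibroblasts (2×10^5 cells/mL) were grown to confluence over 4 days, then serum-starved overnight in medium with 0.5% BSA. Medium was replaced with 0.5% BSA medium containing IL-1α 10 ng/mL, with or without compound, and incubated overnight at 37 °C. Released PGE2 was measured by ELISA kit.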

[10] = Inhibitory activity against IgE antibody production in PBMC; assay type: functional; details: Homo sapiens; summary of the method: as §1
[11] = system: RBL-1; assay: Compound was tested for inhibition of LTB4 production by rat basophilic leukemia cells (RBL-1) stimulated with A-23187; assay type: functional, cell-based; summary of the method: as §4
[12] = system: B-cell line; assay: Compound was tested for inhibition of IgE production on mouse B cells after treating with IL-4, LPS; assay type: functional, cell-based
Summary of the method: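 B cells came from DBA/2 splenocytes depleted with anti-mouse T cell serum plus rabbit complement, then fractionated by gradient centrifugation. They were cultured in RPMI 1640 with 10% FCS and LPS at a final 2 μg/mL. After 1 day, mouse IL-4 was added at a final 50 ng/mL. Culture continued for 6 days, and IgE in the media was measured by ELISA.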

[13] = Tested for human PBMC cell viability, cultured with alpha-CD40, IL-4 and IL-10 at 3 uM; assay type: functional; summary of the method: as §2
[14] = Inhibitory activity against IgE antibody production in PMBC cells; assay type: functional, cell-based; details: Homo sapiens; summary of the method: as §1
[15] = In vitro inhibition of IgE antibody production in human PBMC cultured with alpha-CD40, IL-4 and IL-10 at 3 uM concentration (negative means enhancement of antibody biosynthesis); assay type: functional; summary of the method: as §1
[16] = Compound was tested for inhibition of IgE production on human PBMC culture after treating with IL-4, HC; assay type: functional
Summary of the method: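 PBMC at a final 2×10^6 cells/mL were cultured in triplicate in RPMI 1640 with 10% FCS, 2 mM glutamine and penicillin/streptomycin. IL-4 (0.1 μg/mL) and HC (1 μM) were added on day 0, with or without compound. After 14 days, IgE in the medium was measured by ELISA. Suppression (%) = (level without compound − level with compound)/level without compound × 100.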

| SMILES | Suppression [1] [%] | Suppression [2] [%] | Cell viability [3] | Suppression [4] [%] | also measured |
| --- | --- | --- | --- | --- | --- |
| O=C(O)c1ccccc1NCc1ccc(Oc2ccc3ccccc3c2)cc1 | 21.9 | -4.5 | -1.7 | – | – |
| O=C(O)c1ccc(NC(=O)c2ccc(Oc3ccc4ccccc4c3)cc2)cc1 | – | – | -16.1 | 24.4 | Suppression [5]: 6.4% |
| O=C(Nc1ccccc1C(=O)O)c1ccc(Oc2ccc3ccccc3c2)cc1 | 64.8 | -16.9 | -7.4 | – | IC50 [6]: 400 nM; IC50 [7]: 38000 nM; IC50 [8]: 1300 nM; IC50 [9]: 10000 nM |
| O=C(Nc1ccccc1C(=O)O)c1cccc(Oc2ccc3ccccc3c2)c1 | – | -16 | -23.6 | – | Suppression [5]: -26.2% |
| O=C(CCCC1CC1/C=C/c1ccc2ccccc2c1)Nc1ccccc1C(=O)O (centres undefined) | 63 | -0.5 | -2.6% | – | IC50 [7]: > 10000 nM; IC50 [10]: 1880 nM |
| O=C(Cc1ccc(Oc2ccc3cc(OCc4ccccc4)ccc3c2)cc1)Nc1ccccc1C(=O)O | 95.1 | – | – | 91.7 | IC50 [11]: 1200 nM; IC50 [7]: 42 nM; IC50 [12]: 12 nM; IC50 [8]: 8.3 nM; Cell viability [13]: 58.2 |
| O=C(Nc1ccccc1-c1nn[nH]n1)c1ccc(Oc2ccc3ccccc3c2)cc1 | – | -18.7 | -13.6 | – | Suppression [5]: -74.5% |
| O=C(O)c1ccccc1C(=O)Nc1ccc(Oc2ccc3ccccc3c2)cc1 | – | -23.1 | – | – | Cell viability [13]: 1.5; Suppression [5]: -11.8% |
| O=C(Nc1ccccc1C(=O)O)c1ccc(Oc2ccc3ccccc3c2)c([N+](=O)[O-])c1 | 93 | – | – | 36.9 | Cell viability [13]: 19.1 |
| CC(C(=O)Nc1ccccc1C(=O)O)c1ccc(Oc2ccc3ccccc3c2)cc1 (centres undefined) | 8.7 | -15.9 | -2.1 | – | – |
| O=C(Nc1ccccc1C(=O)O)c1ccc(Cc2ccc3ccccc3c2)cc1 | 9.5 | -21.1 | -1.1 | – | – |
| O=C(Nc1ccccc1C(=O)O)c1ccc(Oc2ccccc2)cc1 | 46 | -1.8 | -1.4 | – | IC50 [14]: 3280 nM; IC50 [7]: > 10000 nM |
| NC(=O)c1ccccc1NC(=O)c1ccc(Oc2ccc3ccccc3c2)cc1 | 8.6 | – | – | 10.8 | Cell viability [13]: 7.3 |
| O=C(Nc1ccccc1C(=O)O)c1ccc(Oc2cccc3ccccc23)cc1 | 96.9 | – | -6.5 | 64.7 | IC50 [7]: 2320 nM; IC50 [10]: 1570 nM |
| O=C(Nc1ccccc1C(=O)O)c1ccc(C(=O)c2ccc3ccccc3c2)cc1 | 10.3 | – | – | 5.4 | – |
| CC(C)(C(=O)Nc1ccccc1C(=O)O)c1ccc(Oc2ccc3ccccc3c2)cc1 | – | -5.4 | -11.3 | – | Suppression [15]: -30.4% |
| O=C(O)c1cccc(NC(=O)c2ccc(Oc3ccc4ccccc4c3)cc2)c1 | – | – | -14.5 | 2.5 | Suppression [5]: -29.6% |
| CN(C(=O)c1ccc(Oc2ccc3ccccc3c2)cc1)c1ccccc1C(=O)O | – | – | -5.1 | 10.1 | Suppression [5]: -27.7% |
| O=C(Cc1ccc(Oc2ccc3ccccc3c2)cc1)Nc1ccccc1C(=O)O | 86.6 | – | – | 31.2 | IC50 [11]: 700 nM; IC50 [7]: 4300 nM; IC50 [8]: 600 nM; Cell viability [13]: 11.4; IC50 [9]: 10000 nM; IC50 [16]: 1900 nM |
| O=C(Nc1ccccc1C(=O)O)c1ccc(Oc2ccc3cc(O)ccc3c2)cc1 | 76.6 | -8.7 | – | – | IC50 [7]: > 10000 nM; IC50 [10]: 1200 nM; Cell viability [13]: 5.2 |
| O=C(CCc1ccc(Oc2ccc3ccccc3c2)cc1)Nc1ccccc1C(=O)O | 8.5 | -41.2 | -2.9 | – | – |
| O=C(Nc1ccccc1C(=O)O)c1ccc(COc2ccc3ccccc3c2)cc1 | – | -16.1 | – | – | Suppression [15]: -6.1%; IC50 [8]: > 3000 nM; IC50 [9]: < 1000 nM |
| O=C(Nc1ccccc1C(=O)O)c1ccc(Sc2ccc3ccccc3c2)cc1 | 25.8 | -2.8 | – | – | – |
| O=C(O)c1ccc(Oc2ccc3ccccc3c2)cc1 | – | -4.8 | – | – | Suppression [5]: -4.6% |
| Nc1ccccc1NC(=O)c1ccc(Oc2ccc3ccccc3c2)cc1 | 31.6 | – | – | 3.3 | Cell viability [13]: -9.3 |
